Assay outcomes from PubChem BioAssay.
E coli WT exp: blocks growth of wild type E. coli BW25113. growth inhibition, % at 100 µM. OD600 absorbance. 98,000 tested, 0.15% active;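 active = growth inhibition above about 50% at one test dose, limit read from the data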;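 note: growth measured after 20 h incubation at 37 °C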
CYP2C9 inh: inhibitors of human CYP2C9; CYP2C9 Supersomes, luciferin-H conversion, luminescence; inhibition, % at 5 µM; 96,000 tested, 20% active;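 active = blocking of liver enzyme CYP2C9 beyond about 50% at 5 µM, limit read from the data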
Target sequence (P11712 whole entry, looked up): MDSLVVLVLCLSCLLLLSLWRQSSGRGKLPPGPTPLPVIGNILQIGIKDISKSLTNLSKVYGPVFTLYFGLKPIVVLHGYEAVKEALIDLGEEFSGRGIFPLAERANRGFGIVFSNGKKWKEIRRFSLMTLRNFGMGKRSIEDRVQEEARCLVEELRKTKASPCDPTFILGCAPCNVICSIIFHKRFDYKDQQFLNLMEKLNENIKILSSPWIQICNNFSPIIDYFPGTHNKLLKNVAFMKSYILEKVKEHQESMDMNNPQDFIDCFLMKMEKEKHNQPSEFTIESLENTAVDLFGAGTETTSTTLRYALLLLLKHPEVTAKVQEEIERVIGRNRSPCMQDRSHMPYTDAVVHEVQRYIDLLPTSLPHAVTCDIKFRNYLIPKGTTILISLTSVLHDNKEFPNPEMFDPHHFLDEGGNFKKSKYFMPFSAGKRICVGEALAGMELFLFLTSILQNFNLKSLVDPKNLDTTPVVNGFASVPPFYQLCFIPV
CYP2C19 inhib: human CYP2C19 inhibition. P33261. CYP2C19 Supersomes, luciferin-H EGE luminescence, 30 min. inhibition, % at 5 µM. 96,000 tested, 21% active;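 active = CYP2C19 inhibition above a set limit at 5 µM in the primary screen, cut at about 50% in these data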
CYP2C19 activ: increases human CYP2C19 enzyme activity | recombinant CYP2C19, luciferin-H EGE luminescence; stronger effect = higher value; 0 = fully inhibited enzyme, 1 = untreated enzyme | activation factor at 5 µM | AID 1025 | 96,000 tested, under 10 active | P33261;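 active = activation factor of at least 2 at 5 µM in the primary screen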
Ecoli tolC: blocks growth of E. coli BW25113 tolC mutant; OD615; growth inhibition, % at 10 µM (by protocol); 65,000 tested, 2.2% active;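 active = growth inhibition at or above a cutoff equal to the mean over every tested compound plus 3 SD, cut at about 60% in these data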;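 note: growth measured after 20 h incubation at 37 °C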
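Material: E. coli BW25113 ΔtolC::kan, tolC deletion mutant strain. Measure: percent growth inhibition. Schedule: 37 °C, 20 h exposure. Doses: single-point testing at 10 µM. Signal: A615 absorbance measurement. Buffer or medium: kanamycin-containing LB broth (50 µg/mL).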
CYP2C9 act: CYP2C9 (human) activation | P11712 | recombinant CYP2C9, luciferin-H conversion, luminescence; stronger effect = higher value; factor 1 = untreated enzyme, 0 = blocked | activation factor at 5 µM | 96,000 tested, 1.4% active | AID 1024;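 active = activation factor of 2 or more for CYP2C9 at a 5 µM dose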
A number is an active result; . = inactive; / = not tested or not shown. Most compounds without a hit are left out; they make up all but 29% or so of the library.

SMILES | E coli WT exp | CYP2C9 inh | CYP2C19 inhib | CYP2C19 activ | Ecoli tolC | CYP2C9 act
Nc1nnnn1/N=C/c1ccccn1 | . | . | . | . | . | .
C=CCn1c(SCC(=O)Nc2c(C)cccc2C)nnc1-c1cnccn1 | . | . | 100 | . | . | .
Cc1nn(-c2ccccc2)c(C)c1C(=O)OC/C(O)=C(\C#N)c1nc2ccccc2[nH]1 | . | 64 | 62 | . | . | .
CCn1ncc(Cl)c1C(=O)NC(C)c1ccccc1 (stereo not drawn) | . | . | 61.8 | . | . | .
COc1ccc(Cl)cc1NC(=O)N1CCN(S(C)(=O)=O)CC1 | . | . | . | . | . | .
COc1ccccc1C(CCN(Cc1cccs1)C(C)=O)c1ccco1 (stereo not drawn) | . | 90 | 92 | . | . | .
COc1ccccc1C1/C(=C(/O)c2ccc(Cl)cc2)C(=O)C(=O)N1CCN1CCOCC1 (stereo not drawn) | . | . | . | . | . | .
CCCOc1ccccc1NC(=O)c1c(-c2ccccc2)noc1C | . | . | . | . | 72 | .
CCCCOc1ccc(-c2nnn(CC(=O)NCCc3c[nH]c4ccccc34)n2)cc1 | . | . | . | . | / | .
COCc1cc(C)nc2sc(C(=O)OC(C)C)c(N)c12 | . | 72 | 85 | . | . | .
O=C(COC(=O)c1ccc2ccccc2n1)Nc1ncc(C(F)(F)F)cc1Cl | . | 50.7 | 58.3 | . | / | .
O=C1c2ccccc2C(O)(Cc2ccccc2)N1C1CCCCC1 (stereo not drawn) | . | . | . | . | 100 | .
CCOC(=O)C1CCN(Cc2ccccc2C)CC1 | . | . | 77 | . | / | .
CC(=O)c1cccc(NC(=O)c2ccc(N(C)S(C)(=O)=O)cc2)c1 | . | . | . | . | . | .
Cc1cccc(OCCCCCn2ccnc2)c1C | . | 100 | 100 | . | . | .
COCCn1nnnc1C(c1ccc(C)cc1)N1CCN(Cc2ccc3c(c2)OCO3)CC1 (stereo not drawn) | . | 51 | . | . | . | .
COC(=O)COc1ccc(S(=O)(=O)Nc2ccc(C(N)=O)cc2)cc1 | . | . | . | . | . | .
O=C(COc1ccccc1Cl)NC(=S)N1CCc2ccccc21 | . | . | . | . | / | .
C=CCn1cc(C(=O)NCCOC)c(=O)c2cc(S(=O)(=O)N(CC)CC)ccc21 | . | 74.9 | . | . | . | .
C=CCn1cc(C(=O)NCCCOCC)c(=O)c2cc(S(=O)(=O)N(CC)CC)ccc21 | . | 55.7 | . | . | . | .
COc1ccc(OC)c2c1sc(=NC(=O)C(C)C)n2C | . | 71 | 71 | . | . | .
c1cc(N2CCCC2)ccc1C(c1nnnn1C1CCCCC1)N1CCOCC1 (stereo not drawn) | . | . | . | . | . | .
O=C(c1oc2ccccc2c1CSCc1ccccc1)N1CCN(c2ncccn2)CC1 | . | 79.7 | 62.3 | . | . | .
CCC(c1nnnn1CC1CCCO1)N(CCN1CCOCC1)Cc1cc2cc(C)ccc2[nH]c1=O (stereo not drawn) | . | . | . | . | . | .
Cc1cc(C)cc(NC(=S)NCC2CCCO2)c1 (stereo not drawn) | . | . | . | . | / | 2.1
SMILES | E coli WT exp | CYP2C9 inh | CYP2C19 inhib | CYP2C19 activ | Ecoli tolC | CYP2C9 act
Cc1ccc(S(=O)(=O)N2CCCCC2C(=O)N2CCN(C)CC2)cc1 (stereo not drawn) | . | . | . | . | / | .
CCOC(=O)c1nnc(-c2ccccc2)nc1NCc1ccc(Cl)cc1 | . | . | . | . | / | .
Cc1cccc(CSC2=NCCN2C(=O)C2CC2)c1 | . | . | 80 | . | . | .
O=C1CC(c2ccco2)CC2=C1C=Nc1ccccc1N2 (stereo not drawn) | . | 76.1 | 63.1 | . | . | .
C=CCOc1ccc(CN(C)CC(=O)N(CC(C)C)c2c(N)n(CC(C)C)c(=O)[nH]c2=O)cc1 | . | . | . | . | . | .
O=S(=O)(NC1CCCCC1)c1ccc(Cl)s1 | . | 85 | 90 | . | . | .
N#Cc1cc(-c2ccccc2)oc1NC(=O)c1ccco1 | . | . | . | . | . | .
COC(=O)c1ccc(COc2nc(C)cc(C)c2C#N)o1 | . | . | 70 | . | . | .
CCSc1nnc(-c2ccc(S(=O)(=O)NCc3cccs3)cc2)o1 | . | 70 | . | . | . | .
CCCOc1ccc(C2C(C(=O)c3ccc(C)o3)=C(O)C(=O)N2Cc2cccnc2)cc1 (stereo not drawn) | / | 59 | . | . | 67 | .
CCc1ccc(N(C(=O)c2csnn2)C(C(=O)NCc2ccccc2)c2ccco2)cc1 (stereo not drawn) | . | . | . | . | / | .
CN(C)S(=O)(=O)c1cccc(N=c2scc(-c3ccc4c(c3)NC(=O)CO4)n2CC2CCCO2)c1 (stereo not drawn) | . | 50 | . | . | / | .
O=C(CSc1nc2ccc(S(=O)(=O)N3CCOCC3)cc2[nH]1)N1CCOCC1 | . | . | . | . | . | .
CC(C)CC(C(=O)NC(=O)NCc1ccccc1)N1C(=O)c2ccccc2C1=O (stereo not drawn) | . | . | . | . | / | .
CCCOc1c(OC)cccc1C1CC(=O)Nc2cc(OC)c(OC)c(OC)c21 (stereo not drawn) | . | . | . | . | . | .
O=c1ccc(/C=C/c2ccccc2)nn1Cc1ccccc1Cl | . | 52 | . | . | / | .
Cc1cc(OCC(=O)NCCN2CCOCC2)cc(C)c1Br | . | . | 98.7 | . | . | 2.1
N#CC1=C(c2ccccc2)N=P(N2CCOCC2)(N2CCOCC2)N=C1N1CCOCC1 | / | / | / | / | . | /
COc1ccc(C2/C(=C(\O)c3cccc(OC)c3)C(=O)C(=O)N2c2ccccn2)cc1 (stereo not drawn) | . | 69 | . | . | / | .
Cc1ccc(/C=N/N2CCN(Cc3ccc(Cl)cc3)CC2)o1 | . | 63 | 68 | . | / | .
Cc1ccc(Cl)cc1N1CCN(S(=O)(=O)c2cnc[nH]2)CC1 | . | 97 | 99 | . | . | .
Cc1cc(C)n(CCc2nc3c4ccccc4nc(SCc4ccc(C#N)cc4)n3n2)n1 | / | / | / | / | . | /
CC(=O)N1CCC(=NNS(=O)(=O)c2ccc(C)c([N+](=O)[O-])c2)CC1 | . | . | . | . | / | .
CCOc1cc(NC(=S)NCc2ccco2)c(OCC)cc1NC(C)=O | . | . | . | . | / | .
O=C(/C(=C/O)N=Nc1ccc(Cl)cc1)c1ccncc1 | . | . | 65.6 | . | / | .
SMILES | E coli WT exp | CYP2C9 inh | CYP2C19 inhib | CYP2C19 activ | Ecoli tolC | CYP2C9 act
CNC(=O)c1sccc1SCc1c(Cl)cccc1Cl | . | . | . | . | / | .
COc1ccccc1N1CCN(C(=O)C(=O)N/N=C/c2cccc(O)c2)CC1 | . | . | . | . | / | .
COc1cccc(-n2nnc3c(=O)n(Cc4ccc(Br)cc4)cnc32)c1 | . | . | . | . | . | .
O=C(CSc1nnc(-c2ccco2)o1)NC(=O)C1COc2ccccc2O1 (stereo not drawn) | . | . | 61 | . | . | .
COCc1nnc(NC(=O)CCCCCN2C(=O)c3ccccc3C2=O)s1 | . | 63 | . | . | . | .
CSc1cccc(NC(=O)Nc2ccccc2)c1 | . | . | . | . | . | .
CCOC(=O)C1=C(C)N=C2SCCC(=O)N2C1c1sccc1C (stereo not drawn) | . | . | . | . | . | .
O=C1CC(SC(=Nc2ccccc2)Nc2ccccc2)C(=O)N1c1cccc2ccccc12 (stereo not drawn) | . | . | . | . | / | .
